# Experimental data as given in ChEMBL document CHEMBL4152184, “NB 06: From a simple lysosomotropic aSMase inhibitor to tools for elucidating the role of lysosomes in signaling apoptosis and LPS-induced inflammation” (Eur J Med Chem, 2018).
# Activity calls are given as the source filed them. The calls are words filed in the database; no cut-off is given here.
# Assays:
# PBMC = test: Inhibition of mmLDL-stimulated apoptosis in human PBMC assessed as apoptotic cells at 2 uM preincubated for 30 mins followed by mmLDL stimulation measured after 4 hrs by YO-PRO-1/Hoechst 33342 staining based assay (reference value: 100%); assay type: functional; set-up: scale not given: the % may be the effect or the level left
# How it was run: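 PBMC pre-incubated 30 min with 2 μM compound, then stimulated with mmLDL (27 μg/mL; line 5) or TNFalpha (3 ng/mL; line 1) for 4 h. Apoptotic cells stained with YO-PRO-1 and all cells with Hoechst 33342. Each plate had control, stimulus, compound alone and compound plus stimulus; n = 3. Values are on a 0% (untreated control, corrected for spontaneous apoptosis) to 100% (stimulus alone) scale; means ± SE.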
# [1] = target: T1, Sphingomyelin phosphodiesterase (Homo sapiens) (UniProt P17405); test: Inhibition of mmLDL-stimulated acid sphingomyelinase in human PBMC lysates at 2 to 50 uM preincubated for 30 mins followed by mmLDL stimulation measured after 4 hrs by YO-PRO-1/Hoechst 33342 staining based assay
# T1 sequence (whole entry): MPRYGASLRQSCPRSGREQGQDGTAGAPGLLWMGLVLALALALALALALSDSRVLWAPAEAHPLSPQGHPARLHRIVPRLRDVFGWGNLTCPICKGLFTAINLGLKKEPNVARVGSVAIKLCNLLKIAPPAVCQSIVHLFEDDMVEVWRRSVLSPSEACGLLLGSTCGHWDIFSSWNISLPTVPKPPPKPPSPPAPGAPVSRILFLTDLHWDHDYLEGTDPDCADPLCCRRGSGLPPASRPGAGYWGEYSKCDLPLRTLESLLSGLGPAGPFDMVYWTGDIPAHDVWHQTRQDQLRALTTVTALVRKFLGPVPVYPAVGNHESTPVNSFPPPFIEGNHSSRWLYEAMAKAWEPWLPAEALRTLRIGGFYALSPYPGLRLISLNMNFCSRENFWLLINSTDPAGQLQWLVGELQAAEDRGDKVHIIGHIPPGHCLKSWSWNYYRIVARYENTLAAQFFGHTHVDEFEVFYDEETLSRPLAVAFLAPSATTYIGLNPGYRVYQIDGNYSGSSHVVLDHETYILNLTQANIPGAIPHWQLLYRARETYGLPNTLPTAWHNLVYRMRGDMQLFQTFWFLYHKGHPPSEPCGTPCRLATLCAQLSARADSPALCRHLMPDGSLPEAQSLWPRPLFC
# [2] = target: T2, Acid ceramidase (Homo sapiens) (UniProt Q13510); test: Inhibition of mmLDL-stimulated acid ceramidase in human PBMC assessed as ratio of C24:1-ceramide/lipid phosphate level at 10 uM preincubated for 30 mins followed by mmLDL stimulation measured after 4 hrs by HPLC method (reference value: 1.16); assay type: cell-based
# T2 sequence (whole entry): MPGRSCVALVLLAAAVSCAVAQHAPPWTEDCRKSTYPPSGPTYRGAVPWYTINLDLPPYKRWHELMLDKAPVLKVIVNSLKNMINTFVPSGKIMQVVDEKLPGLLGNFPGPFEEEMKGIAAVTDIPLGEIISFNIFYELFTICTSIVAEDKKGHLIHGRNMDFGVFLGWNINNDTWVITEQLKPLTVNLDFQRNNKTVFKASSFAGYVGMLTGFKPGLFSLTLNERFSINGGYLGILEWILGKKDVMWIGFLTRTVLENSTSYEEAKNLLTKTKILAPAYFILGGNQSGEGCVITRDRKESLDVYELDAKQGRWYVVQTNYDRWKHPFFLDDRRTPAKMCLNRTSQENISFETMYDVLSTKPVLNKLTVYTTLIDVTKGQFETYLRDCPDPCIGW
# How it was run: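 Human macrophages from primary culture were preincubated 30 min with 10 µM compound. They were then stimulated 4 h with mmLDL (54 µg/mL), TNFalpha (3 ng/mL) or exogenous C6-ceramide (10 µM), or left unstimulated. Individual ceramide species (C16 and C24:1) were quantified in the cell lipid extracts.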
# MONO-MAC-6 [3] = test: Upregulation of HSPA1A mRNA expression level in LPS-stimulated human MONO-MAC-6 cells preincubated for 30 mins followed by LPS stimulation measured after 4 hrs by qRT-PCR analysis relative to control; assay type: functional
# MONO-MAC-6 [4] = test: Upregulation of CCL20 mRNA expression level in LPS-stimulated human MONO-MAC-6 cells at 5 uM preincubated for 30 mins followed by LPS stimulation measured after 1 hr by oligonucleotide array hybridization assay (reference value: 1.07); assay type: functional
# MONO-MAC-6 [5] = test: Upregulation of CCL20 mRNA expression level in LPS-stimulated human MONO-MAC-6 cells at 5 uM preincubated for 30 mins followed by LPS stimulation measured after 2 hrs by oligonucleotide array hybridization assay (reference value: 2.87); assay type: functional
# MONO-MAC-6 [6] = test: Upregulation of CCL20 mRNA expression level in LPS-stimulated human MONO-MAC-6 cells at 5 uM preincubated for 30 mins followed by LPS stimulation measured after 4 hrs by oligonucleotide array hybridization assay (reference value: 10.69); assay type: functional
# MONO-MAC-6 [7] = test: Downregulation of CCL20 mRNA expression level in human MONO-MAC-6 cells at 5 uM incubated for 30 mins measured after 6 hrs by oligonucleotide array hybridization assay relative to control; assay type: functional
# How it was run: (§1)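 Total RNA was isolated, transcribed and labeled with DY-647 dye, then co-hybridized with DY-548-labeled cDNA from untreated cells on an inflammation oligonucleotide chip (780 gene probes). Differential expression >1.5 was taken as significant.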
# MONO-MAC-6 [8] = test: Downregulation of PTX3 mRNA expression level in LPS-stimulated human MONO-MAC-6 cells at 5 uM preincubated for 30 mins followed by LPS stimulation measured after 1 hr by oligonucleotide array hybridization assay (reference value: 1.10); assay type: functional; how it was run: as §1
# MONO-MAC-6 [9] = test: Downregulation of PTX3 mRNA expression level in human MONO-MAC-6 cells at 5 uM incubated for 30 mins measured after 2 hrs by oligonucleotide array hybridization assay relative to control; assay type: functional; how it was run: as §1
# MONO-MAC-6 [10] = test: Downregulation of CXCL2 mRNA expression level in human MONO-MAC-6 cells at 5 uM incubated for 30 mins measured after 1 hr by qRT-PCR method relative to control; assay type: functional
# MONO-MAC-6 [11] = test: Upregulation of CXCL2 mRNA expression level in LPS-stimulated human MONO-MAC-6 cells at 5 uM preincubated for 30 mins followed by LPS stimulation measured after 2 hrs by qRT-PCR method (reference value: 4.77); assay type: functional
# MONO-MAC-6 [12] = test: Upregulation of IL23A mRNA expression level in LPS-stimulated human MONO-MAC-6 cells at 5 uM preincubated for 30 mins followed by LPS stimulation measured after 6 hrs by qRT-PCR method (reference value: 7.18); assay type: functional
# MONO-MAC-6 [13] = test: Downregulation of TNFalpha mRNA expression level in human MONO-MAC-6 cells at 5 uM incubated for 30 mins measured after 6 hrs by qRT-PCR method relative to control; assay type: functional
# [14] = target: T3, Sphingomyelin phosphodiesterase (Homo sapiens, UniProt P17405); test: Inhibition of mmLDL-stimulated acid sphingomyelinase in human PBMC lysates using BODIPY FL C5-sphingomyelin as substrate preincubated for 30 mins followed by mmLDL stimulation measured after 2 hrs by HPLC method
# T3 sequence (P17405 whole entry): T1 sequence (whole entry)
smiles,measurement,setting,value
COc1ccc(CCN(C)CCCn2c3ccccc3c3ccccc32)cc1,Activity,PBMC,33 - 49%
same,inhibition,[1],Active
same,Ratio,[2],2.45
same,fold change (FC),MONO-MAC-6 [3],2.67
same,fold change (FC),MONO-MAC-6 [4],1.03
same,fold change (FC),MONO-MAC-6 [5],2.7
same,fold change (FC),MONO-MAC-6 [6],4.54
same,fold change (FC),MONO-MAC-6 [7],5.68
same,fold change (FC),MONO-MAC-6 [8],1.02
same,fold change (FC),MONO-MAC-6 [9],1.61
same,fold change (FC),MONO-MAC-6 [10],1.01
same,fold change (FC),MONO-MAC-6 [11],5.03
same,fold change (FC),MONO-MAC-6 [12],1.1
same,fold change (FC),MONO-MAC-6 [13],2.08
same,IC50,[14],13 to 17 µM
